Reference: ChEMBL document CHEMBL5257027 (Eur J Med Chem, 2016)

Legend:
[1] = target: T1, RAF proto-oncogene serine/threonine-protein kinase (Homo sapiens, UniProt P04049); experiment: Inhibition of RAF1 (unknown origin) at 10 uM using […] as substrate incubated for 40 mins in presence of [gamma33P]ATP by scintillation counting based hotspot kinase assay relative to control
LOX IMVI = experiment: Antiproliferative activity against human LOX IMVI cells assessed as inhibition of cell growth at 10 uM; format: functional
Summary of the method: (§1)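 NCI 58-cell-line screen covering leukemia, NSCLC, colon, CNS, melanoma, ovarian, renal, prostate and breast lines. Compounds given once at […] (micromolar per the line). Percent inhibition taken as 100 minus growth percent. Panel line reports the mean over all 58 lines.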

[2] = system: Serine/threonine-protein kinase B-raf (Homo sapiens), P15056 [V600E]; experiment: Inhibition of B-RAF V600E mutant (unknown origin) at 10 uM using […] as substrate incubated for 40 mins in presence of [gamma33P]ATP by scintillation counting based hotspot kinase assay relative to control
Sequence of Serine/threonine-protein kinase B-raf (Homo sapiens), P15056 [V600E] (P15056 whole entry V600E): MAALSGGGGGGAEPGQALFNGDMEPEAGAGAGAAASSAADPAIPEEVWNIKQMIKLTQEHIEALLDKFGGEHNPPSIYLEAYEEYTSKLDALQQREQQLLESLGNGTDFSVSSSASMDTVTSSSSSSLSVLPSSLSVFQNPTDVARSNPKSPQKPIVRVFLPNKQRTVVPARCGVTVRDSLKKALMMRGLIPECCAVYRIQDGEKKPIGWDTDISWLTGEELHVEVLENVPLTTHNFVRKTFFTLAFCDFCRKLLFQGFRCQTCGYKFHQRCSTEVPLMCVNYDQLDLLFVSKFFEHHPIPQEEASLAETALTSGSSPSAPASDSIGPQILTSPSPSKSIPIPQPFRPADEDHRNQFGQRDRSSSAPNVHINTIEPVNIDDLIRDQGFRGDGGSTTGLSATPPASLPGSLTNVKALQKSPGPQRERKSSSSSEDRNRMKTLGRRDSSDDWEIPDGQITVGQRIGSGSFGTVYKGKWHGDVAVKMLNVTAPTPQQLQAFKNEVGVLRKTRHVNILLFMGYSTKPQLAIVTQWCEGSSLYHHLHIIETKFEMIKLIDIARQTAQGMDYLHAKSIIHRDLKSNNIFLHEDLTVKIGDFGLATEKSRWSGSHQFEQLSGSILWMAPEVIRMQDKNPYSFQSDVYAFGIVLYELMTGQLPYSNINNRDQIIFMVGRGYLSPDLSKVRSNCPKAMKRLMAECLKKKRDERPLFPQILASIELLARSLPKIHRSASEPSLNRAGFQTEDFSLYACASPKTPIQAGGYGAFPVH

[3] = Antiproliferative activity against human Panel non-small cell lung cancer (8 Carcinoma cell lines) assessed as reduction in mean cell growth; format: functional; details: Non-small cell lung cancer cell line
Summary of the method: (§2)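 NCI five-dose testing across the 58-line panel gives GI50, TGI and LC50 for each line. Subpanel lines report mean GI50 for each of the nine cancer types.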

HCC 2998 = experiment: Antiproliferative activity against human HCC 2998 cells assessed as inhibition of cell growth at 10 uM; format: functional; summary of the method: as §1
COLO 205 [4] = experiment: Antiproliferative activity against human COLO 205 cells assessed as inhibition of cell growth at 10 uM; format: functional; summary of the method: as §1
HOP-92 [5] = experiment: Cytotoxicity against human HOP-92 cells; format: functional
Summary of the method: (§3)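 Run in the US NCI 58-cell-line screen covering nine cancer types (leukemia, NSCLC, colon, CNS, melanoma, ovarian, renal, prostate, breast). Five-dose mode gave GI50, TGI and LC50 values for each cell line. In the single-dose pre-screen, % inhibition was taken as 100 minus growth percentage.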

COLO 205 [6] = experiment: Antiproliferative activity against human COLO 205 cells assessed as reduction in cell growth; format: functional; summary of the method: as §2
MDA-MB-468 [7] = experiment: Cytotoxicity against human MDA-MB-468 cells; format: functional; details: read-out: LC50 (the source's name); summary of the method: as §3
[8] = system: Panel CNS (Carcinoma cell lines); experiment: Antiproliferative activity against human Panel CNS (6 Carcinoma cell lines) assessed as reduction in mean cell growth; format: functional; summary of the method: as §2
RXF 393 [9] = experiment: Antiproliferative activity against human RXF 393 cells assessed as total growth inhibition; format: functional; summary of the method: as §2
K562 [10] = experiment: Cytotoxicity against human k562 cells; format: functional; details: read-out: LC50 (the source's name); summary of the method: as §3
[11] = system: Panel renal (Carcinoma cell lines); experiment: Antiproliferative activity against human Panel renal (8 Carcinoma cell lines) assessed as reduction in mean cell growth; format: functional; summary of the method: as §2
MDA-MB-468 [12] = experiment: Antiproliferative activity against human MDA-MB-468 cells assessed as reduction in cell growth; format: functional; summary of the method: as §2
[13] = target: Serine/threonine-protein kinase B-raf (Homo sapiens, UniProt P15056, V600E); experiment: Inhibition of B-RAF V600E mutant (unknown origin) using […] as substrate incubated for 40 mins in presence of [gamma33P]ATP by scintillation counting based hotspot kinase assay
Sequence of Serine/threonine-protein kinase B-raf (P15056 2-766 V600E limits assumed): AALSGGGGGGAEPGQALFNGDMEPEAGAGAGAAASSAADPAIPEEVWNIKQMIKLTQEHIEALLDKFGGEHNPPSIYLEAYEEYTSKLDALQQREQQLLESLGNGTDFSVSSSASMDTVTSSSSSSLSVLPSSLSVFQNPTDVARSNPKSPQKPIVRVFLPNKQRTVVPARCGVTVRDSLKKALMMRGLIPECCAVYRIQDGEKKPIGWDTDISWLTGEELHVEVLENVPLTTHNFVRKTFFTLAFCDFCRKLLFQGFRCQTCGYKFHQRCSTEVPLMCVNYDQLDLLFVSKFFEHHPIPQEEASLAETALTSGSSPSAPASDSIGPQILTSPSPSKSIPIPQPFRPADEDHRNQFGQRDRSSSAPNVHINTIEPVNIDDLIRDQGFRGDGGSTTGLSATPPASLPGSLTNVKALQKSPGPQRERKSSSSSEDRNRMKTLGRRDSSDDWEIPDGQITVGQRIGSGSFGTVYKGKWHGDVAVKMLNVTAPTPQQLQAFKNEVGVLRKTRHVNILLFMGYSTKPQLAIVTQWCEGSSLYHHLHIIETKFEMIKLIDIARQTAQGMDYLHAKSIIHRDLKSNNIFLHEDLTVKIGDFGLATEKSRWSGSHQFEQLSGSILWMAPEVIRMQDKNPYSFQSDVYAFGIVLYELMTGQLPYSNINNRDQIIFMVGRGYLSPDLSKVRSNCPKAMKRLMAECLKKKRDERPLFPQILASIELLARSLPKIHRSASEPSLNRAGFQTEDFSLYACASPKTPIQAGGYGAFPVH

[14] = target: Serine/threonine-protein kinase B-raf (Homo sapiens) (UniProt P15056); experiment: Inhibition of B-RAF (unknown origin) at 10 uM using […] as substrate incubated for 40 mins in presence of [gamma33P]ATP by scintillation counting based hotspot kinase assay relative to control
Sequence of Serine/threonine-protein kinase B-raf (Homo sapiens) (P15056 whole entry): as the sequence (P15056 whole entry V600E) above, with E600V counted along it

HCT-15 [15] = experiment: Antiproliferative activity against human HCT-15 cells assessed as total growth inhibition; format: functional; summary of the method: as §2
PC-3 [16] = experiment: Antiproliferative activity against human PC-3 cells assessed as total growth inhibition; format: functional; summary of the method: as §2
HOP-92 [17] = experiment: Antiproliferative activity against human HOP-92 cells assessed as total growth inhibition; format: functional; summary of the method: as §2
SK-MEL-5 [18] = experiment: Antiproliferative activity against human SK-MEL-5 cells assessed as total growth inhibition; format: functional; summary of the method: as §2
SNB-75 [19] = experiment: Antiproliferative activity against human SNB-75 cells assessed as total growth inhibition; format: functional; summary of the method: as §2
NCI/ADR-RES [20] = experiment: Antiproliferative activity against human NCI/ADR-RES cells assessed as reduction in cell growth; format: functional; summary of the method: as §2
HCT-15 [21] = experiment: Cytotoxicity against human HCT-15 cells; format: functional; details: read-out: LC50 (the source's name); summary of the method: as §3
[22] = system: Panel colon (Carcinoma cell lines); experiment: Antiproliferative activity against human Panel colon (7 Carcinoma cell lines) assessed as reduction in mean cell growth; format: functional; summary of the method: as §2
[23] = system: Panel ovarian (Carcinoma cell lines); experiment: Antiproliferative activity against human Panel ovarian (7 Carcinoma cell lines) assessed as reduction in mean cell growth; format: functional; summary of the method: as §2
NCI/ADR-RES [24] = experiment: Antiproliferative activity against human NCI/ADR-RES cells assessed as total growth inhibition; format: functional; summary of the method: as §2
SK-MEL-5 [25] = experiment: Cytotoxicity against human SK-MEL-5 cells; format: functional; summary of the method: as §3
Homo sapiens = organism: Homo sapiens; experiment: Inhibition of ABL […] mutant (unknown origin) at 10 uM using […] as substrate incubated for 40 mins in presence of [gamma33P]ATP by scintillation counting based hotspot kinase assay relative to control
RXF 393 [26] = experiment: Cytotoxicity against human RXF 393 cells; format: functional; summary of the method: as §3
L132 = experiment: Cytotoxicity against human L132 cells assessed as reduction in cell growth at 31.3 to 100 uM relative to control; format: toxicity, cell-based; set-up: scale not given: the % may be the effect or the level left; details: l132, 100 µM, dose 31.3-100 µM
COLO 205 [27] = experiment: Cytotoxicity against human COLO 205 cells; format: functional; summary of the method: as §3
K562 [28] = experiment: Antiproliferative activity against human K562 cells assessed as reduction in cell growth; format: functional; summary of the method: as §2
[29] = system: Panel prostate (Carcinoma cell lines); experiment: Antiproliferative activity against human Panel prostate (2 Carcinoma cell lines) assessed as reduction in mean cell growth; format: functional; summary of the method: as §2
SK-MEL-5 [30] = experiment: Antiproliferative activity against human SK-MEL-5 cells assessed as reduction in cell growth; format: functional; summary of the method: as §2
SNB-75 [31] = experiment: Cytotoxicity against human SNB-75 cells; format: functional; details: read-out: LC50 (the source's name); summary of the method: as §3
K562 [32] = experiment: Antiproliferative activity against human K562 cells assessed as total growth inhibition; format: functional; summary of the method: as §2
[33] = system: Panel breast (Carcinoma cell lines); experiment: Antiproliferative activity against human Panel breast (6 Carcinoma cell lines) assessed as reduction in mean cell growth; format: functional; summary of the method: as §2
[34] = Antiproliferative activity against human Panel NCI-58 (58 Carcinoma cell lines) assessed as reduction in mean cell growth at 10 uM; format: functional; set-up: scale not given: the % may be the effect or the level left; summary of the method: as §1
SNB-75 [35] = experiment: Antiproliferative activity against human SNB-75 cells assessed as reduction in cell growth; format: functional; summary of the method: as §2
MDA-MB-468 [36] = experiment: Antiproliferative activity against human MDA-MB-468 cells assessed as total growth inhibition; format: functional; summary of the method: as §2
PC-3 [37] = experiment: Cytotoxicity against human PC-3 cells; format: functional; summary of the method: as §3
COLO 205 [38] = experiment: Antiproliferative activity against human COLO 205 cells assessed as total growth inhibition; format: functional; summary of the method: as §2
[39] = target: Epidermal growth factor receptor (Homo sapiens) (UniProt P00533); experiment: Inhibition of EGFR (unknown origin) at 10 uM using […] as substrate incubated for 40 mins in presence of [gamma33P]ATP by scintillation counting based hotspot kinase assay relative to control
Sequence of Epidermal growth factor receptor (Homo sapiens) (P00533 whole entry): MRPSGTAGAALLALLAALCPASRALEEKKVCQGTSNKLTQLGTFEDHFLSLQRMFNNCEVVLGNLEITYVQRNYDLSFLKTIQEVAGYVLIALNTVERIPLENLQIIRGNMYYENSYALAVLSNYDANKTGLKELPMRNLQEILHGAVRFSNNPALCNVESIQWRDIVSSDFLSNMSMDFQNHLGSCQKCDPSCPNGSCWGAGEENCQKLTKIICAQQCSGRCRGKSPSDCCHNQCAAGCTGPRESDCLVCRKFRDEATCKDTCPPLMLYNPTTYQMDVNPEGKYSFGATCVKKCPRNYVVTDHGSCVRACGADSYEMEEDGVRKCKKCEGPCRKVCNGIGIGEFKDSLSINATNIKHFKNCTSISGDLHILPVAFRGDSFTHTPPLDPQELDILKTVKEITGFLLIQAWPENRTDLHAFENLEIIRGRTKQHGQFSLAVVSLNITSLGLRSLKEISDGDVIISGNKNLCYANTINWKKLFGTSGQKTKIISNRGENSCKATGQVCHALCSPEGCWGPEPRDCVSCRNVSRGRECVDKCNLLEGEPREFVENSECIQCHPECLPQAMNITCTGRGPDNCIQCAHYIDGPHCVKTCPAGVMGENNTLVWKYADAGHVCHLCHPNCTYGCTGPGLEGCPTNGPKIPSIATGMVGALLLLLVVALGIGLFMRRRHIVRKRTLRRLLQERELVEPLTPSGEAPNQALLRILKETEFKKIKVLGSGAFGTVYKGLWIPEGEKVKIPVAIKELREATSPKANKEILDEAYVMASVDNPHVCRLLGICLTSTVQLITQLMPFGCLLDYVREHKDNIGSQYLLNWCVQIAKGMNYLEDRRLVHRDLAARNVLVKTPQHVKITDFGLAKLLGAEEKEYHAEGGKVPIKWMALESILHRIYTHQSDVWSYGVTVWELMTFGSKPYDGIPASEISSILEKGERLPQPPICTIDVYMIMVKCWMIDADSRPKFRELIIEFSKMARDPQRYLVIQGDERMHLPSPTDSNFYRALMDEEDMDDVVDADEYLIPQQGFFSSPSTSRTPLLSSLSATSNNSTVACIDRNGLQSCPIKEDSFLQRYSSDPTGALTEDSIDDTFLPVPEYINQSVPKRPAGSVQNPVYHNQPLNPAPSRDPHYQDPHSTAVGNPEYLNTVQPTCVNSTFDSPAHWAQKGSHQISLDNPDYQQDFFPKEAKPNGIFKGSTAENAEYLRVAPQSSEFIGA

[40] = system: Panel melanoma (Carcinoma cell lines); experiment: Antiproliferative activity against human Panel melanoma (9 Carcinoma cell lines) assessed as reduction in mean cell growth; format: functional; summary of the method: as §2
HOP-92 [41] = experiment: Antiproliferative activity against human HOP-92 cells assessed as reduction in cell growth; format: functional; summary of the method: as §2
[42] = target: Mitogen-activated protein kinase 14 (Homo sapiens) (UniProt Q16539); experiment: Inhibition of MAPK14 (p38 alpha) (unknown origin) at 10 uM using […] as substrate incubated for 40 mins in presence of [gamma33P]ATP by scintillation counting based hotspot kinase assay relative to control
Sequence of Mitogen-activated protein kinase 14 (Homo sapiens) (Q16539 whole entry): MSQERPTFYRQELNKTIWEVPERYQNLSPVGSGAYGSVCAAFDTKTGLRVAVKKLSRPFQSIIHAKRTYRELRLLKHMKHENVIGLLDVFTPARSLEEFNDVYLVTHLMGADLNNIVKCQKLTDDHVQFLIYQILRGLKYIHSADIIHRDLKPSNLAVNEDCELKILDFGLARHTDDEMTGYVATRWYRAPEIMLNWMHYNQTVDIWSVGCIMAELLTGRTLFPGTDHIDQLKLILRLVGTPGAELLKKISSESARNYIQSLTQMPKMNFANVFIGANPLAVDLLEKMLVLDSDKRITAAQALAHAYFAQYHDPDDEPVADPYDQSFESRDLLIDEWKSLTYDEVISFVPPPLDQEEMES

HCT-15 [43] = experiment: Antiproliferative activity against human HCT-15 cells assessed as reduction in cell growth; format: functional; summary of the method: as §2
RXF 393 [44] = experiment: Antiproliferative activity against human RXF 393 cells assessed as reduction in cell growth; format: functional; summary of the method: as §2
[45] = target: Tyrosine-protein kinase ABL1 (Homo sapiens) (UniProt P00519); experiment: Inhibition of ABL (unknown origin) at 10 uM using […] as substrate incubated for 40 mins in presence of [gamma33P]ATP by scintillation counting based hotspot kinase assay relative to control
Sequence of Tyrosine-protein kinase ABL1 (Homo sapiens) (P00519 whole entry): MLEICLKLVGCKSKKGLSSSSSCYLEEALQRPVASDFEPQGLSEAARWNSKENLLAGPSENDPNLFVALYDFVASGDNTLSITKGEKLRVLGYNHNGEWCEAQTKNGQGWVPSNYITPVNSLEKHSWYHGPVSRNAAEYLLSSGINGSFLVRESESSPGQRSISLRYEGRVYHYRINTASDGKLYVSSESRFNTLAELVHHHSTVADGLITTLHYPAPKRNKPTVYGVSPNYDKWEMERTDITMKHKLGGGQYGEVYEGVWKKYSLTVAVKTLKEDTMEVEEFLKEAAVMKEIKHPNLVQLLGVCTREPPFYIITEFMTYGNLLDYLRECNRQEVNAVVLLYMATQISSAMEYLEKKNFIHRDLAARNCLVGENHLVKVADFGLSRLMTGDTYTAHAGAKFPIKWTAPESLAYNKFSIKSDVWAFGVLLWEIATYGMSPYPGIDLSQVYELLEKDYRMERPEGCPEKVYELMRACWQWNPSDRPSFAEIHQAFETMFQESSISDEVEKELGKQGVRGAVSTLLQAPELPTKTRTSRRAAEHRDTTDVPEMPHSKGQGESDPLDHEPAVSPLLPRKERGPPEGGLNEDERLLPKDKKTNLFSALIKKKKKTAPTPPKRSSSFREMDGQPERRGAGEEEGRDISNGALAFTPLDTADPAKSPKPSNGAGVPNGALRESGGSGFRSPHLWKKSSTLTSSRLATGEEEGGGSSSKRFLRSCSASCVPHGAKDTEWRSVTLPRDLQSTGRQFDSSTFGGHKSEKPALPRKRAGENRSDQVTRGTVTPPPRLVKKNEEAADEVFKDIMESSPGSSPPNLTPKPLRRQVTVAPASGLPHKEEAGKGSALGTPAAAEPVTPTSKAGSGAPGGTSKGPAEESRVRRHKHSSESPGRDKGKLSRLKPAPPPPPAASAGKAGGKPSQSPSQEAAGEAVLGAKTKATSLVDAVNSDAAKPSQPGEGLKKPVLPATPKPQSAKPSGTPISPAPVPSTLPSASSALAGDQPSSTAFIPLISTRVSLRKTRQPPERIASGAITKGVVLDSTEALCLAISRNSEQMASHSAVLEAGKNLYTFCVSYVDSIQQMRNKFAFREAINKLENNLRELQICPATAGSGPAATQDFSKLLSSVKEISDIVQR

[46] = system: Panel leukemia (Carcinoma cell lines); experiment: Antiproliferative activity against human Panel leukemia (5 Carcinoma cell lines) assessed as reduction in mean cell growth; format: functional; summary of the method: as §2
[47] = target: T1, RAF proto-oncogene serine/threonine-protein kinase; experiment: Inhibition of RAF1 (unknown origin) using […] as substrate incubated for 40 mins in presence of [gamma33P]ATP by scintillation counting based hotspot kinase assay
Summary of the method: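 IC50 from a radiometric assay. Kinase (5–10 mU) is incubated in 25 mM Tris pH 7.5 with 0.02 mM EGTA, 0.66 mg/mL myelin basic protein as substrate, 10 mM magnesium acetate and [γ33P]ATP. Mg-ATP starts the reaction, which runs 40 min at room temperature. It is stopped with 3% phosphoric acid, captured on filtermat, washed and counted by scintillation.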

NCI/ADR-RES [48] = experiment: Cytotoxicity against human NCI/ADR-RES cells; format: functional; summary of the method: as §3
PC-3 [49] = experiment: Antiproliferative activity against human PC-3 cells assessed as reduction in cell growth; format: functional; summary of the method: as §2

T1 sequence (P04049 whole entry): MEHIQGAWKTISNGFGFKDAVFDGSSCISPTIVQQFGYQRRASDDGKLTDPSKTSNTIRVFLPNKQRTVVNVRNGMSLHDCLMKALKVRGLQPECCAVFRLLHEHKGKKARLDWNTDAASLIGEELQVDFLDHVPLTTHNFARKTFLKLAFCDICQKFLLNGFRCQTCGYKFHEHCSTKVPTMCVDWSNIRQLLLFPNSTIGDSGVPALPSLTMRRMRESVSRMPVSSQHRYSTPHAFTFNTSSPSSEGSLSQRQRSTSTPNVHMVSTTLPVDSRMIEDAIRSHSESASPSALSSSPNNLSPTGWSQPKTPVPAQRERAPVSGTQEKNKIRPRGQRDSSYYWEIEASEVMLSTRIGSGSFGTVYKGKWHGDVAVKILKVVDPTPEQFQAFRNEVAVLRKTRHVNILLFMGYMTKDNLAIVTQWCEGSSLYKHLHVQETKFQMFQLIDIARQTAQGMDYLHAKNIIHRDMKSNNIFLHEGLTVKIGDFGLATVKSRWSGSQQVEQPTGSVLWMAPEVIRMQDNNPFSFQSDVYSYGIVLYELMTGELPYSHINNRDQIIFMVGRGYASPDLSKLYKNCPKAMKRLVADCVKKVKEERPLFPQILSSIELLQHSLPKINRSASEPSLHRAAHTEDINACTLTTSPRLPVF

COc1cccc(-c2nn(-c3ccccc3)cc2-c2ccnc(NCCCNC(=O)Nc3ccc(Cl)c(Cl)c3)c2)c1
inhibition [1]: 87.7%
inhibition at 10 µM (LOX IMVI): 192%
inhibition [2]: 90.4%
GI50 [3]: 3.51 µM
inhibition at 10 µM (HCC 2998): 162%
inhibition at 10 µM (COLO 205 [4]): 145%
LC50 (HOP-92 [5]): 71 µM
GI50 (COLO 205 [6]): 1870 nM
CC50 (MDA-MB-468 [7]): 9.82 µM
GI50 [8]: 2930 nM
TGI (RXF 393 [9]): 4.87 µM
CC50 (K562 [10]): 100 µM
GI50 [11]: 3.14 µM
GI50 (MDA-MB-468 [12]): 1920 nM
IC50 [13]: 770 nM
inhibition [14]: 56.9%
TGI (HCT-15 [15]): 6.66 µM
TGI (PC-3 [16]): 22.4 µM
TGI (HOP-92 [17]): 7.68 µM
TGI (SK-MEL-5 [18]): 3.32 µM
TGI (SNB-75 [19]): 19.2 µM
GI50 (NCI/ADR-RES [20]): 2190 nM
CC50 (HCT-15 [21]): 29.1 µM
GI50 [22]: 2440 nM
GI50 [23]: 3.74 µM
TGI (NCI/ADR-RES [24]): 5.39 µM
LC50 (SK-MEL-5 [25]): 6.3 µM
inhibition (Homo sapiens): 6.38%
LC50 (RXF 393 [26]): 23 µM
Activity (L132): 50%
LC50 (lethal concentration 50%) (COLO 205 [27]): 7.8 µM
GI50 (K562 [28]): 2380 nM
GI50 [29]: 4.71 µM
GI50 (SK-MEL-5 [30]): 1750 nM
CC50 (SNB-75 [31]): 100 µM
TGI (K562 [32]): 5.85 µM
GI50 [33]: 2690 nM
Activity [34]: 104.1%
GI50 (SNB-75 [35]): 2520 nM
TGI (MDA-MB-468 [36]): 4.34 µM
LC50 (PC-3 [37]): 100 µM
TGI (COLO 205 [38]): 3.82 µM
inhibition [39]: 3.38%
GI50 [40]: 1890 nM
GI50 (HOP-92 [41]): 2320 nM
inhibition [42]: 45.8%
GI50 (HCT-15 [43]): 2400 nM
GI50 (RXF 393 [44]): 1800 nM
inhibition [45]: 7.7%
GI50 [46]: 2310 nM
IC50 [47]: 1500 nM
LC50 (NCI/ADR-RES [48]): 86.9 µM
GI50 (PC-3 [49]): 3.96 µM
